KCNQ1 inh: inhibitors of human KCNQ1 potassium channel | CHO-K1 KCNQ1, FluxOR thallium flux fluorescence; hits give high values | B-score at 10 µM | actives 1.3% (n = 310,000);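 active means compounds whose thallium flux B-score, printed positive for inhibition, exceeds three library SD while starting fluorescence stays within three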;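 further: channel opened by potassium depolarization with thallium stimulus after 20 min compound exposure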
KCNQ1 act: potentiates or activates the human KCNQ1 potassium channel. P51787. CHO-K1 KCNQ1, thallium flux FluxOR fluorescence; hits give high values. B-score at 10 µM. actives 0.35% (n = 310,000);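 active means fluorescence ratio B-score, a plate-corrected score, at least three library SD, with initial intensity B-score within 5 SD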
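Medium – assay buffer, equal DMSO in all wells · Material – CHO-K1 cell line with stable KCNQ1 potassium channel expression · Signal – kinetic FluxOR thallium fluorescence, 10-s 1-Hz baseline, 110-s post-stimulus read · Compound – single concentration per compound, DMSO matched to controls · Schedule – 37 °C overnight plating, 90-min dark dye load, 20-min compound pretreatment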
hERG rescue: hERG (human) protection from proarrhythmic block; Q12809; AID 1511; activation (rescue from dofetilide block), less the hit threshold, % at 10 µM; CHO-hERG, FluxOR thallium flux, dofetilide IC70 present; actives 0.51% (n = 310,000);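 active means activation above the mean of controls blocked by dofetilide plus 5 SD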;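 further: thallium influx through hERG after potassium depolarization seen as dye fluorescence rise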
KCNK3 block: human KCNK3 channel inhibition, primary screen | AID 602410 | actives 0.84% (n = 340,000) | CHO-KCNK3 thallium flux, FluxOR fluorescence; hits give low values | B-score at 10 µM | O14649;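 active means B-score under library mean minus 4 SD, starting fluorescence ratio at most library mean plus 5 SD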;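 further: more negative B-score means stronger inhibition of thallium flux through KCNK3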
PHOSPHO1 block: blocks human PHOSPHO1 phosphatase activity; Q8TCT1; recombinant PHOSPHO1, absorbance phosphatase assay; inhibition, % at 13.3 µM; actives 1.1% (n = 290,000); in the data active means inhibition above about 60%
KCNK9 inh: inhibitors of human KCNK9 two-pore domain potassium channel; Q9NPC2; B-score at 10 µM; HEK293 KCNK9, FluxOR thallium flux fluorescence; hits give low values; actives 1.2% (n = 310,000);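 active means ratio B-score over 3 SD below the library mean, with starting fluorescence within 5 SD of its mean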;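 further: negative B-score means less thallium flux so channel inhibition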
KCNK9 block conf: confirmation of human KCNK9 potassium channel inhibitors; shares compounds with KCNK9 inh; HEK293 KCNK9 cells, FluxOR thallium flux fluorescence; inhibition, % at 10 µM; actives 43% (n = 4,900);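 active means thallium signal inhibited by more than 5 SD of the compound-free buffer control wells, on both duplicate plates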;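 further: 0% = assay buffer control wells without compound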
Kir2-1 spec: mouse Kir2.1 off-target activity of KCNK9 modulators | shares compounds with KCNK9 inh | Kir2.1 cells, FluxOR thallium flux fluorescence | inhibition, % at 10 µM | actives 4% (n = 4,900) | AID 492993;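 active means thallium signal drop more than 5 SD beyond the mean of the no-compound control wells, seen in both duplicate plates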;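 further: signal is fluorescence rise after thallium addition divided by baseline fluorescence; plate controls were assay buffer only for no effect and full block by chlorpromazine control for full effect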
KCNK9 uninduced: second check of KCNK9 modulator effects in non-induced HEK293 cells; inhibition, % at 10 µM; AID 492997; shares compounds with KCNK9 inh; FluxOR thallium flux; actives 40% (n = 4,900);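 active means thallium signal drop beyond 5 SD of the untreated control mean, on both duplicate plates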;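 further: plate controls were buffer only IC0 wells for no effect and SID17386958 at its maximal inhibitory level for full effect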
* hit, by the source's call; i = inactive; . = no result given. Sampled rows, rich in hits. Any-hit rate of the full collection: about 4%.

SMILES | KCNQ1 inh | KCNQ1 act | hERG rescue | KCNK3 block | PHOSPHO1 block | KCNK9 inh | KCNK9 block conf | Kir2-1 spec | KCNK9 uninduced
CN1CC[C@@]2([C@@]34CCN(C)C3Nc3ccccc34)c3ccccc3NC12 (some centres not stated) | i | i | -6.6 | i | . | i | . | . | .
C#CCn1c(S(=O)(=O)Cc2ccc(F)cc2)nc(-c2ccccc2)c1-c1ccccc1 | i | i | -11.8 | i | 11.7 | -14.3* | 61.0%* | i | 31.0%*
O=[N+]([O-])c1ccc(NN=Cc2cccc([N+](=O)[O-])c2)cc1 | . | . | . | i | . | . | . | . | .
CCOc1ccccc1CNC(=O)CCc1cn(C)c2ccccc12 | i | i | -5.3 | i | 42.2 | i | . | . | .
CCOc1[nH]n(-c2ccc(Cl)cc2)c(=O)c1C=Nc1ccc(C)cc1 | . | . | . | . | 8.5 | . | . | . | .
c1ccc(CSc2snnc2-c2ccccc2)cc1 | i | i | -5.5 | i | -33.3 | i | . | . | .
C#CCN1C(=O)S/C(=C\c2cc3c(cc2OC)OCO3)C1=O | i | i | -11.8 | i | 34.0 | i | . | . | .
CCCCNC(=S)N1CCn2cccc2C1c1ccccc1 (configuration not stated) | i | i | -11.7 | i | -32.7 | i | . | . | .
C#CCN(C(=O)c1cc(COc2cccc(C(F)(F)F)c2)on1)C1CCCCC1 | i | i | -10.7 | i | 47.6 | i | . | . | .
COc1cc(SC#N)ccc1N=Cc1c(C)[nH]n(-c2ccc(C)c(C)c2)c1=O | i | i | -4.3 | i | -32.0 | i | i | i | i
O=C(NCc1ccccc1)C1CCC(=O)N(CCCN2CCCC2=O)C1 (configuration not stated) | i | i | -8.0 | i | 47.9 | i | . | . | .
CC1(C)Cc2c(C#N)c(N3CCCC3)nc(-c3ccco3)c2CO1 | i | i | -25.6 | i | -0.1 | i | i | i | i
COC(=O)c1c(Oc2nc(OC)cc(OC)n2)cccc1Oc1nc(OC)cc(OC)n1 | i | i | -5.2 | i | -0.3 | i | . | . | .
COc1ccc(N2CCCn3c2nc2c3c(=O)n(CCc3ccccc3)c(=O)n2C)cc1 | i | i | -6.7 | i | 3.3 | i | . | . | .
Cc1ccc(S(=O)(=O)N(C)CC(=O)NNC(=O)Cc2ccccc2F)cc1 | . | . | . | i | . | . | . | . | .
COC(=O)[C@]1(Cc2ccccc2)N[C@H](CN(C)C(=O)c2ccccc2)[C@@H]2C(=O)N(C)C(=O)[C@@H]21 | . | . | . | i | . | . | . | . | .
COc1cccc(-c2ccc(C#N)c(OC(=O)c3ccc(Cl)cc3)n2)c1 | i | i | -2.4 | i | 6.7 | i | . | . | .
Cc1cccc(C(=O)N/N=C/c2coc3ccccc3c2=O)c1 | i | i | -13.0 | i | 31.3 | i | . | . | .
Cc1ccc(C)c(CN2CCC(n3nccc3NC(=O)C3CCCC3)CC2)c1 | i | i | -13.4 | i | 17.6 | i | . | . | .
Cc1ccc(NCc2nc3ccccc3n2CCOc2ccccc2)cc1 | i | i | -6.8 | i | -18.2 | -11.6* | 40.0%* | i | 37.5%*
O=C(O)C(Cc1ccccc1)N1C(=O)/C(=C/c2ccccc2)SC1=S (configuration not stated) | i | i | -6.6 | i | -1.3 | i | i | i | i
Cc1cc(C(=O)OCC(=O)N(C)c2ccccc2)ccc1[N+](=O)[O-] | i | i | -6.9 | i | 35.7 | i | . | . | .
Nc1nnc(-c2cccc(F)c2)s1 | i | i | -0.1 | i | 15.9 | i | . | . | .
CC(=O)Nc1ccc([N+](=O)[O-])cn1 | i | i | -5.4 | i | 50.3 | -8.38* | i | i | i

Screening data as filed in PubChem BioAssay.
